Source: ChEMBL document CHEMBL1145421, “Discovery of novel antitumor antimitotic agents that also reverse tumor resistance” (J Med Chem, 2007)
Blank lines part the entries; values can stand above or below the compound they belong to.

Tests used:
MCF7 [1] = assay: Growth inhibition of Pgp deficient MCF7 cells expressing MRP1; assay type: functional, cell-based; conditions: Homo sapiens
In short: (§1)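 NCI/ADR (Pgp-overexpressing) or MCF-7/VP (MRP1-expressing, Pgp-negative) cells were seeded at about 15% confluency and allowed to attach for 24 h. They were then exposed for 48 h to varying compound concentrations, limited by solubility, without added vinca drug. Survival was read by sulforhodamine B binding against ethanol solvent controls. Each value is the mean of three equally treated wells.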

[2] = Growth inhibition of NCI/ADR cells expressing Pgp/MRP1; assay type: functional, cell-based; conditions: Homo sapiens, NCI/ADR-RES; in short: as §1
[3] = Growth inhibition of Pgp deficient MCF7/VP cells expressing MRP1; assay type: functional, cell-based; conditions: Homo sapiens; in short: as §1
HL-60 [4] = assay: Cell cycle arrest in HL60 cells assessed as accumulation in G0/G1 phase at 200 nM; assay type: functional, Homo sapiens
In short: (§2)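 HL-60 cells exposed 24 or 48 h to drug or ethanol vehicle. Nuclei prepared by detergent-trypsin method: citrate/sucrose/DMSO buffer, trypsin, then trypsin inhibitor plus RNase A, then propidium iodide with spermine, 30 min at 4 °C. Filtered, resuspended, DNA content measured by flow cytometry. Percentages given for G0/G1, S and G2/M. Mean ± SEM.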

HL-60 [5] = assay: Cell cycle arrest in HL60 cells assessed as accumulation in S phase at 200 nM; assay type: functional, Homo sapiens; in short: as §2
HL-60 [6] = assay: Cell cycle arrest in HL60 cells assessed as accumulation in […] phase at 200 nM; assay type: functional, Homo sapiens; in short: as §2
[7] = Cytotoxicity against human T24 cells after 48 hrs by SRB binding assay; assay type: cell-based; conditions: T-24, 48 h
MCF7 [8] = assay: Cytotoxicity against human MCF7 cells after 48 hrs by SRB binding assay; assay type: functional, cell-based; conditions: MCF7, 48 h
In short: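 Drug-sensitive MCF-7 cells seeded at ~15% confluency and allowed 24 h recovery. Exposed 48 h to graded concentrations. Survival measured by SRB binding as % decrease versus ethanol-vehicle controls, mean of triplicate wells.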

[9] = Cytotoxicity against Pgp overexpressing human NCI/ADR cells after 48 hrs by SRB binding assay; assay type: functional, cell-based; conditions: NCI/ADR-RES
In short: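 NCI/ADR (Pgp-overexpressing) cells seeded at ~15% confluency and allowed 24 h to attach. Exposed 48 h to graded concentrations, as solubility allowed, without vinblastine. Survival measured by sulforhodamine B binding as % decrease in SRB binding versus ethanol-vehicle controls, mean of three wells per condition.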

[10] = Cytotoxicity against MRP1 overexpressing human MCF7/VP cells after 48 hrs by SRB binding assay; assay type: functional, cell-based
In short: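 MCF-7/VP (MRP1-expressing, Pgp-negative) cells seeded at ~15% confluency and allowed 24 h to attach. Exposed 48 h to graded concentrations without vincristine. Survival measured by SRB binding versus ethanol controls.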

NCI/ADR = assay: Inhibition of P-glycoprotein activity assessed as increase in accumulation of [3H]vinblastine in NCI/ADR cells; assay type: cell-based; conditions: Homo sapiens

IC50 (MCF7 [1]): 2.5 nM
Compound: CC(=O)O[C@H]1C(=O)[C@@]2(C)[C@H]([C@H](OC(=O)c3ccccc3)[C@]3(O)C[C@H](OC(=O)[C@H](O)[C@@H](NC(=O)c4ccccc4)c4ccccc4)C(C)=C1C3(C)C)[C@]1(OC(C)=O)CO[C@@H]1C[C@@H]2O [PACLITAXEL]
IC50 [2]: 2700 nM
IC50 [3]: 2.8 nM
Activity (HL-60 [4]): 67.3%
Activity (HL-60 [5]): 22.2%
Activity (HL-60 [6]): 10.5%

Compound: COc1ccccc1CCc1cn(Cc2ccccc2)c2nc(N)nc(C)c12
IC50 [7]: 2500 nM
IC50 (MCF7 [8]): 2300 nM
IC50 [9]: 2700 nM
IC50 [10]: 2600 nM
Activity (NCI/ADR): Dose-dependent effect

Compound: COc1ccc(CCc2cn(Cc3ccccc3)c3nc(N)nc(C)c23)cc1
IC50 [7]: 31700 nM
IC50 (MCF7 [8]): 13000 nM
IC50 [9]: 21700 nM
IC50 [10]: 22700 nM
